From PubChem
CHOP UPR activ: apoptotic UPR (CHOP) activation; AID 449763; activation, % at 10 µM; 0.34% of 330,000 active; CHO-CHOP luciferase reporter, luminescence; percent of tunicamycin response over DMSO baseline;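 active = at 10 µM dose, activation of 40% or more, normalized to positive control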;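 note: 100% = tunicamycin at 10 µg/mL and 0% = DMSO alone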
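assay system = CHO CHOP reporter cells | amount = 500 CHO-CHOP cells per well | buffer or medium = F12 with 10% FBS | incubation = 16-18 h cell attachment, then 6 h compound exposure, 37 °C | detection = luminescence read with Steady-Glo | read-out = percent activation relative to tunicamycin control | controls = tunicamycin high control, DMSO low control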
UPR XBP1 act: activators of adaptive arm of unfolded protein response (XBP1). AID 463104. activation, % at 20 µM. CHO-XBP1 luciferase reporter, IRE1-XBP1 UPR activation, luminescence; percent of tunicamycin response, DMSO as zero. 0.33% of 330,000 active;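 active = versus positive control, 20 µM dose yields 30% or more activation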;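 note: 100% = tunicamycin at 10 µg/mL and 0% = DMSO only wells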
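incubation = overnight seeding at 37 °C, 6 h compound treatment at 37 °C | assay system = CHO-XBP1 cells stably carrying IRE1-XBP1-driven luciferase reporter | input = 1000 cells per well | detection = luciferase luminescence | dosing = single point, 20 µM final compound, 1% DMSO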
TLR9-MyD88 inh: TLR9-MyD88 interaction inhibition; CHO BLA complementation TLR9-MyD88, CCF4 FRET ratio; inhibition, % at 4.98 µM; 0.21% of 340,000 active; Q9NR96+Q99836; AID 504734;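 active = inhibition above the mean over all tested compounds plus 3 SD, cut at about 21% in these data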;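 note: 0% = DMSO only wells and 100% = clavulanate BLA inhibitor control wells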
Target sequence (Q99836 whole entry, looked up): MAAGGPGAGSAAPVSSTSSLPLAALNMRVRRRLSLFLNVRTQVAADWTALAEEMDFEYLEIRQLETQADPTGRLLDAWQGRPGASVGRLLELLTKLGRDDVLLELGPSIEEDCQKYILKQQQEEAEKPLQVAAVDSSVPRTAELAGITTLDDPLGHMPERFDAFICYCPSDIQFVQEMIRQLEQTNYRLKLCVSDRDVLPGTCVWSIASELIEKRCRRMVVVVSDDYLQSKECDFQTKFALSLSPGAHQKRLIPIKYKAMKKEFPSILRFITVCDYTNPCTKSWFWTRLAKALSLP
Target sequence (Q9NR96 whole entry, looked up): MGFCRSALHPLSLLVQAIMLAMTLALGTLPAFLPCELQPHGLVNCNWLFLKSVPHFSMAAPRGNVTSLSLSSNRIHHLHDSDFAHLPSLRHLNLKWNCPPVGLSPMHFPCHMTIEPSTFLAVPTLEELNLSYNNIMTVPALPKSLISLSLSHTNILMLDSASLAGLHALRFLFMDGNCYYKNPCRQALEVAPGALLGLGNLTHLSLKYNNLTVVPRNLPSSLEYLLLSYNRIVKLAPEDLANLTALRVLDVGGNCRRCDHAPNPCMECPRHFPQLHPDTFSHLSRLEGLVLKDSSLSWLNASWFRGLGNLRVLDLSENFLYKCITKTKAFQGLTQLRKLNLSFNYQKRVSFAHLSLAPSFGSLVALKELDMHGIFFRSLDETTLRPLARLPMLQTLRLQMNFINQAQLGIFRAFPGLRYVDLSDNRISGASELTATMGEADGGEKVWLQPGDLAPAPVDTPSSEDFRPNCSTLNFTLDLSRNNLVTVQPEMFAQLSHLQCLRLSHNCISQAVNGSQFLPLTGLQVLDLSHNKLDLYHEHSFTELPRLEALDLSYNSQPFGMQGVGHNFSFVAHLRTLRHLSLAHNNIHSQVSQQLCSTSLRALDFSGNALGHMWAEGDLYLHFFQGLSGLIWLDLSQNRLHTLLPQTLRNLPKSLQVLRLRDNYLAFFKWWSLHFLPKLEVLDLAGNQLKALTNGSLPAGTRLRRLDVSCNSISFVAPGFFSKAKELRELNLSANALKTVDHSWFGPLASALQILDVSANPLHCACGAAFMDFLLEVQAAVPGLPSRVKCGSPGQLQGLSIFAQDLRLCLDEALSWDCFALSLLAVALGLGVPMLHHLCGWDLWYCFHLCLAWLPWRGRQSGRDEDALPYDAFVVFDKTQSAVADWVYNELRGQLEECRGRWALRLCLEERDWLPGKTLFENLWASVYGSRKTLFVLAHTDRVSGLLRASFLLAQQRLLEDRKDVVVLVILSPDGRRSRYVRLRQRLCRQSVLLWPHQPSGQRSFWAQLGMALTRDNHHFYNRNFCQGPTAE
NOD2 RIPK2 PPI: NOD2-RIPK2 protein interaction inhibition; CHO BLA complementation NOD2-RIPK2, CCF4 ratio; O43353; inhibition, % at 4.98 µM; 0.38% of 360,000 active; in the data active = inhibition above about 21%;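 note: 0% = vehicle only and 100% = reference blocker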
TLR4 MyD88 comp: TLR4-MyD88 interaction inhibition in cells; AID 861; O00206+Q99836; inhibition, % at 8.4 µM; 0.18% of 200,000 active; HeLa CL3-4 TLR4/MyD88 BLA complementation, FRET ratio; in the data active = inhibition above about 25%;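 note: 0% = vehicle and 100% = reference inhibitor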
CHOP inhibitor: blocks CHOP induction under ER stress; CHO-K1 CHOP-promoter luciferase, tunicamycin-induced, 15-18 h; inhibition, % at 10 µM; 3.8% of 220,000 active; AID 2732;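 active = compounds that reduced the stress-induced luciferase reporter signal by more than about 70% of percent inhibition, limit read from the data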;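 note: 0% = tunicamycin plus vehicle and 100% = wells without tunicamycin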
Numbers without * were called inactive; x = not tested or not shown. This excerpt belongs to a sample that is enriched for hits.

SMILES | CHOP UPR activ | UPR XBP1 act | TLR9-MyD88 inh | NOD2 RIPK2 PPI | TLR4 MyD88 comp | CHOP inhibitor
CC(C)(C)c1ccc(S(=O)(=O)Nc2ccc(Cc3ccncc3)cc2)cc1 | 4 | 1 | -9 | 1 | -4 | 79*
CCN(C(=O)COC(=O)c1ccccc1Nc1cccc(C)c1C)C1CCS(=O)(=O)C1 (stereo not given) | -1 | 0 | -2 | 8 | 2 | 70*
O=C1NC[C@@H](Cc2ccc(O)cc2)N(CCc2cc(C(F)(F)F)cc(C(F)(F)F)c2)C1=O | x | x | x | -4 | x | x
CC(C)c1ccc(Nc2nc(Cl)nc(NCc3ccco3)n2)cc1 | 1 | 3 | -12 | 2 | x | 79*
O=C(c1ccccc1)C(CCC(CN1CCOCC1)C(=O)c1ccccc1)CN1CCOCC1 (stereo not given) | 28 | -7 | 10 | 30* | 4 | 98*
CC1(C)C(C=C(Cl)Cl)C1C(=O)N1CCN(c2ccccc2)CC1 (stereo not given) | 1 | -2 | -4 | -4 | -6 | 78*
Cc1ccc(C(C)C)c(OCc2n[nH]c(=S)o2)c1 | 1 | -1 | 1 | -2 | -2 | 35
O=C1/C(=C/N(C(=O)c2ccco2)c2ccc(Cl)cc2)Sc2ccccc21 | x | x | -7 | 1 | -3 | 88*
COc1ccc(-n2c(=O)/c(=C\c3cccs3)s/c2=C(/C#N)C(=O)N2CCN(C)CC2)cc1 | -1 | -2 | 2 | 1 | 8 | 90*
O=C(Nc1ccc(F)cc1)c1nc[nH]c1C(=O)Nc1ccccc1[N+](=O)[O-] | x | x | 2 | -7 | 2 | 87*
CCOc1cc(S(=O)(=O)NC2CCCCCC2)ccc1F | -1 | -2 | 0 | 5 | 0 | 76*
Cc1ccc(C(=O)OCC(=O)c2cc(C)n(CC3CCCO3)c2C)cc1 (stereo not given) | 4 | -2 | 1 | -2 | -11 | 2
CC1CCc2c(sc(NC(=O)CSc3nnc(-c4ccccc4)o3)c2C#N)C1 (stereo not given) | 1 | -2 | 6 | 1 | 0 | 74*
CC(=O)c1ccc(OCc2nnn(CC(=O)NS(=O)(=O)Cc3ccccc3)c2-c2ccccc2)cc1 | x | x | x | 2 | x | x
CCN(CC)c1ccc(N=Cc2c(C)[nH]c3ccccc23)cc1 | 3 | 0 | -10 | 1 | -5 | 97*
Cc1cc(C)c2nc(NC(=O)[C@@H](NC(=O)c3cccc(S(=O)(=O)N4CCOCC4)c3)C(C)C)sc2c1 | 3 | 4 | -5 | -3 | -5 | 93*
O=C(Nc1ccc2oc(-c3ccccc3Cl)nc2c1)c1ncn[nH]1 | 8 | 8 | 5 | 2 | -9 | 52
CC1(C)CC[C@]2(C(=O)n3ccnc3)CC[C@]3(C)[C@H](C(=O)C=C4[C@@]5(C)C=C(C#N)C(=O)C(C)(C)[C@@H]5CC[C@]43C)[C@@H]2C1 | x | x | -8 | -5 | x | x
COC(=O)c1ccc(N2CCN(C(=O)C3CC3)CC2)c([N+](=O)[O-])c1 | 1 | 5 | -5 | 0 | x | x
CC(C)(C)c1ccc(C2C(C#N)=C(N)Oc3n[nH]c(-c4cccnc4)c32)cc1 (stereo not given) | 1 | -2 | 2 | -9 | x | 76*
O=C(c1ccc([N+](=O)[O-])o1)N1CCN(c2nc3c(F)cc(F)cc3s2)CC1 | 22 | 3 | -11 | 8 | x | x
NNC(=O)COc1ccc2oc3c(c2c1)CCCC3 | 0 | -2 | -4 | -6 | x | x
Cc1cc(C(=O)NC(C)c2ccc3c(c2)OCO3)cs1 (stereo not given) | 0 | 1 | 8 | 5 | 7 | 74*
Cc1cc(C)cc(NC(=O)COC(=O)CCC2CCCC2)c1 | 1 | 0 | -8 | -18 | x | x
CCOC(=O)NC(NCc1ccccc1Cl)(C(F)(F)F)C(F)(F)F | 0 | 3 | -8 | -8 | -5 | 95*
SMILES | CHOP UPR activ | UPR XBP1 act | TLR9-MyD88 inh | NOD2 RIPK2 PPI | TLR4 MyD88 comp | CHOP inhibitor
Cc1cccc(NC(=O)CNC(=O)[C@H]2O[C@@H](n3ccc(N)nc3=O)[C@H](O)[C@@H]2O)c1C | x | x | x | -1 | x | x
COc1cccc(NC(=O)C2(C)CCN2C(=O)C2CCCCC2)c1 (stereo not given) | x | x | x | 3 | x | x
Nc1cc(-c2ccc(Br)cc2)nn1S(=O)(=O)c1ccccc1 | 1 | 11 | -1 | -6 | -5 | 72*
CC(C)C1C(=O)N(Cc2cn(CCC3OCCCO3)nn2)CCS(=O)(=O)N1Cc1ccc(-c2ccc(F)nc2)cc1 (stereo not given) | x | x | -12 | -16 | x | x
CCc1ccc(C(O)c2ncc(-c3ccccc3OC)[nH]2)cc1 (stereo not given) | x | x | x | 1 | x | x
COCCCNC(=O)c1cn(CC(C)C)c(=O)c2c1c1ccccc1n2C | -1 | 2 | -3 | 8 | 3 | 15
O=C(CC[C@H]1O[C@@H](n2cnc3c(NC(=O)c4ccccc4)ncnc32)[C@H](O)[C@@H]1O)N[C@@H](CO)Cc1c[nH]c2ccccc12 | x | x | x | -5 | x | x
COc1ccc(C(=O)Nc2cc3c(cc2OC)CCCC3)cc1Br | 2 | -2 | 8 | 9 | -7 | 82*
N#Cc1c(Nc2ccc(F)cc2)sc(C(=O)c2ccccc2)c1N | -1 | 2 | -3 | -6 | -15 | 56
Cc1ccc(C(=O)N2CCC(Cc3ccccc3)CC2)cc1S(=O)(=O)N1CCOCC1 | 0 | -1 | -19 | 6 | x | x
C[C@H](CO)N1C[C@H](C)[C@@H](CN(C)C(=O)c2ccccc2)OCc2cn(nn2)CCCC1=O | x | x | -5 | -11 | x | x
C[C@@H]1CN([C@H](C)CO)C(=O)CCCn2nncc2CO[C@H]1CN(C)Cc1ccc2cccnc2c1 | x | x | 11 | -1 | x | x
O=S1(=O)CCN(C2CCCCCCC2)CC1 | x | x | 3 | -7 | x | x
Cc1cccc(C)c1NC(=O)CSc1nc(C)c(CC(=O)c2ccc(Br)cc2)c(C)c1C#N | 2 | 23 | -8 | -7 | 6 | 91*
COc1ccc(CCNS(=O)(=O)c2cccc3nsnc23)cc1OC | -2 | -3 | -9 | -3 | 1 | 15
COc1ccccc1C(NC(=O)C1CCN(CCOc2ccccc2)CC1)c1ccccn1 (stereo not given) | x | x | x | 6 | x | x
CN(C)c1ccc(CNc2nc3cc(-c4ccc(F)cc4)sc3c(=O)n2C)cc1 | x | x | x | -3 | x | x
O=C(N/C=N/OCc1ccc(Cl)cc1Cl)NOCc1ncc(C(F)(F)F)cc1Cl | 3 | -1 | -12 | 5 | -7 | 95*
Cc1ccc(NNC(=O)C(O)(c2cccc(C(F)(F)F)c2)c2cccc(C(F)(F)F)c2)cc1 | 0 | -1 | -10 | 0 | 6 | 107*
Cc1ccc(N2C(=O)C3C4C=CC(CNC(=S)N5CCN(c6cccc(C)c6)C(C)C5)(O4)C3C2=O)cc1 (stereo not given) | 12 | 13 | 2 | -6 | 2 | 92*
CCOc1ccc(OCc2cccc(C(=O)N3CCOCC3)c2)cc1 | -10 | -10 | -38 | 7 | -3 | 86*
N#C/C(=C\c1cn[nH]c1-c1ccccc1)C(=O)NC1CCCCCC1 | -1 | 3 | -7 | 5 | -11 | 72*
COc1cccc(OCCCOc2ccccc2C(C)C)c1 | -1 | -2 | 8 | -5 | 18 | 71*
CC(C)C(=O)NC(Nc1ccccc1F)C(Cl)(Cl)Cl (stereo not given) | 1 | 0 | 3 | 4 | 7 | 28
